Reference: ChEMBL document CHEMBL1687913, “Structure-activity relationship, conformational and biological studies of temporin L analogues” (J Med Chem, 2011)
Values after ≈ are worked out from the molar mass of the structure shown. Where a SMILES comes first, the peptide text is derived from it.

Key:
Acinetobacter baumannii = assay: Antibacterial activity against Acinetobacter baumannii ATCC 19606 after 18 to 20 hrs by microbroth dilution method; type: functional
Outline: (§1)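 CLSI microbroth dilution, adapted. Mid-log bacteria, 2 × 10^6 CFU/mL in Mueller-Hinton broth, mixed 1:1 with MH broth holding peptide in serial 2-fold dilutions in 20% ethanol (0.75-48 μM). Incubated 18-20 h at 37 °C; growth read as A600. MIC is the lowest concentration giving 100% growth inhibition.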

Acinetobacter junii = assay: Antibacterial activity against […] Acinetobacter junii RT-4 after 18 to 20 hrs by microbroth dilution method; type: functional; outline: as §1
Enterococcus faecalis = assay: Antibacterial activity against Enterococcus faecalis ATCC 29212 after 18 to 20 hrs by microbroth dilution method; type: functional; outline: as §1
Escherichia coli [1] = assay: Antibacterial activity against Escherichia coli ATCC 25922 after 18 to 20 hrs by microbroth dilution method; type: functional; outline: as §1
Escherichia coli [2] = assay: Antibacterial activity against Escherichia coli D21 after 18 to 20 hrs by microbroth dilution method; type: functional; outline: as §1
Pseudomonas syringae = assay: Antibacterial activity against Pseudomonas syringae pv tobaci after 18 to 20 hrs by microbroth dilution method; type: functional; outline: as §1
Pseudomonas aeruginosa [3] = assay: Antibacterial activity against Pseudomonas aeruginosa ATCC 15692 after 18 to 20 hrs by microbroth dilution method; type: functional; outline: as §1
Pseudomonas aeruginosa [4] = assay: Antibacterial activity against Pseudomonas aeruginosa ATCC 27853 after 18 to 20 hrs by microbroth dilution method; type: functional; outline: as §1
[5] = tested on: Yersinia pseudotuberculosis; assay: Antibacterial activity against Yersinia pseudotuberculosis YPIII after 18 to 20 hrs by microbroth dilution method; type: functional
Outline: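 Broth microdilution adapted from CLSI. Mid-log bacteria at 2 × 10^6 CFU/mL in Mueller-Hinton broth were mixed 1:1 with MH broth containing peptide in serial 2-fold dilutions (peptide in 20% ethanol), 0.75-48 μM. Plates were incubated 18-20 h at 37 °C and growth was read as A600. MIC is the concentration giving 100% growth inhibition.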

Priestia megaterium = assay: Antibacterial activity against Bacillus megaterium Bm11 after 18 to 20 hrs by microbroth dilution method; type: functional; outline: as §1
Staphylococcus aureus [6] = assay: Antibacterial activity against Staphylococcus aureus ATCC 25923 after 18 to 20 hrs by microbroth dilution method; type: functional; outline: as §1
Staphylococcus aureus [7] = assay: Antibacterial activity against Staphylococcus aureus Cowan I after 18 to 20 hrs by microbroth dilution method; type: functional; outline: as §1
Staphylococcus capitis = assay: Antibacterial activity against Staphylococcus capitis after 18 to 20 hrs by microbroth dilution method; type: functional; outline: as §1
[8] = tested on: Staphylococcus epidermidis; assay: Antibacterial activity against Staphylococcus epidermidis ATCC 12228 after 18 to 20 hrs by microbroth dilution method; type: functional; outline: as §1
Streptococcus pyogenes = assay: Antibacterial activity against Streptococcus pyogenes ATCC 21547 after 18 to 20 hrs by microbroth dilution method; type: functional; outline: as §1
Candida albicans = assay: Antifungal activity against Candida albicans ATCC 10231 after 18 to 20 hrs by microbroth dilution method; type: functional
Outline: (§2)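 Yeasts tested by adapted CLSI microbroth dilution in Winge medium. Peptide given in serial 2-fold dilutions (0.75-48 μM, made in 20% ethanol). Incubation 18-20 h at 30 °C, read at A600. MIC taken as the concentration giving complete (100%) growth inhibition.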

[9] = tested on: Schizosaccharomyces pombe; assay: Antifungal activity against Schizosaccharomyces pombe after 18 to 20 hrs by microbroth dilution method; type: functional; outline: as §2
Saccharomyces cerevisiae = assay: Antifungal activity against Saccharomyces cerevisiae after 18 to 20 hrs by microbroth dilution method; type: functional; outline: as §2
[10] = Toxicity in human erythrocytes assessed as hemolysis at 24 uM after 40 mins; type: cell-based, Erythrocyte; conditions: read-out: Activity
Outline: (§3)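 Human red blood cells suspended in 0.9% (w/v) NaCl and incubated 40 min at 37 °C with gentle mixing with serial 2-fold peptide dilutions (peptide predissolved in 20% ethanol). Spun 5 min at 900g; supernatant read at 415 nm. Cells lysed in distilled water set the 100% lysis reference.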

[11] = Toxicity in human erythrocytes assessed as hemolysis at 12 uM after 40 mins; type: cell-based, Erythrocyte; conditions: read-out: Activity; outline: as §3
[12] = Toxicity in human erythrocytes assessed as hemolysis at 6 uM after 40 mins; type: cell-based, Erythrocyte; conditions: read-out: Activity; outline: as §3
[13] = Toxicity in human erythrocytes assessed as hemolysis at 3 uM after 40 mins; type: cell-based, Erythrocyte; conditions: read-out: Activity; outline: as §3
[14] = Toxicity in human erythrocytes assessed as hemolysis at 1.5 uM after 40 mins; type: cell-based, Erythrocyte; conditions: read-out: Activity; outline: as §3

Row | SMILES | MIC (Acinetobacter baumannii) [µM] | MIC (Acinetobacter junii) [µM] | MIC (Enterococcus faecalis) [µM] | MIC (Escherichia coli [1]) [µM] | MIC (Escherichia coli [2]) [µM] | MIC (Pseudomonas syringae) [µM] | MIC (Pseudomonas aeruginosa [3]) [µM] | MIC (Pseudomonas aeruginosa [4]) [µM] | MIC [5] [µM] | MIC (Priestia megaterium) [µM] | MIC (Staphylococcus aureus [6]) [µM] | MIC (Staphylococcus aureus [7]) [µM] | MIC (Staphylococcus capitis) [µM] | MIC [8] [µM] | MIC (Streptococcus pyogenes) [µM] | MIC (Candida albicans) [µM] | MIC [9] [µM] | MIC (Saccharomyces cerevisiae) [µM] | hemolysis at 40 min, 24 µM [10] [%] | hemolysis at 40 min, 12 µM [11] [%] | further results
1 | CC[C@@H](C)[C@@H](NC(=O)[C@@H](CCCNC(=N)N)NC(=O)CNC(=O)[C@@H](CC(C)C)NC(=O)[C@@H](Cc1ccccc1)NC(=O)[C@@H](CCCCN)NC(=O)[C@@H](CO)NC(=O)[C@@H](Cc1ccccc1)NC(=O)[C@@H](Cc1c[nH]c2ccccc12)NC(=O)[C@@H](CCC(N)=O)NC(=O)[C@H](NC(=O)[C@H](N)Cc1ccccc1)C(C)C)C(=O)N[C@H](CC(C)C)C(N)=O [listing 1 of 2 here] | 6 (≈ 9.84 µg/mL) | 6 (≈ 9.84 µg/mL) | 3 (≈ 4.92 µg/mL) | 12 (≈ 19.7 µg/mL) | 12 (≈ 19.7 µg/mL) | 6 (≈ 9.84 µg/mL) | 48 (≈ 78.7 µg/mL) | > 48 | 3 (≈ 4.92 µg/mL) | 1.5 (≈ 2.46 µg/mL) | 3 (≈ 4.92 µg/mL) | 3 (≈ 4.92 µg/mL) | 3 (≈ 4.92 µg/mL) | 3 (≈ 4.92 µg/mL) | 6 (≈ 9.84 µg/mL) | 6 (≈ 9.84 µg/mL) | 6 (≈ 9.84 µg/mL) | 6 (≈ 9.84 µg/mL) |  |  | 
2 | CC[C@H](C)[C@H](NC(=O)[C@H](CCCNC(=N)N)NC(=O)[C@@H]1CCCN1C(=O)[C@H](CC(C)C)NC(=O)[C@H](Cc1ccccc1)NC(=O)[C@H](CCCCN)NC(=O)[C@H](CO)NC(=O)[C@H](Cc1ccccc1)NC(=O)[C@H](Cc1c[nH]c2ccccc12)NC(=O)[C@@H]1CCCN1C(=O)[C@@H](NC(=O)[C@@H](N)Cc1ccccc1)C(C)C)C(=O)N[C@@H](CC(C)C)C(N)=O | 48 (≈ 79.2 µg/mL) | 12 (≈ 19.8 µg/mL) | 48 (≈ 79.2 µg/mL) | 48 (≈ 79.2 µg/mL) | 24 (≈ 39.6 µg/mL) | 24 (≈ 39.6 µg/mL) | > 48 | > 48 | 24 (≈ 39.6 µg/mL) | 3 (≈ 4.95 µg/mL) | 24 (≈ 39.6 µg/mL) | 24 (≈ 39.6 µg/mL) | 12 (≈ 19.8 µg/mL) | 12 (≈ 19.8 µg/mL) | 12 (≈ 19.8 µg/mL) | 12 (≈ 19.8 µg/mL) | 12 (≈ 19.8 µg/mL) | 12 (≈ 19.8 µg/mL) | 5 | 5 | hemolysis at 40 min, 6 µM [12]: 4.5%; hemolysis at 40 min, 3 µM [13]: 2%; hemolysis at 40 min, 1.5 µM [14]: 2%
3 | CC[C@@H](C)[C@@H](NC(=O)[C@H](N)CC(C)C)C(=O)N[C@H](CCCNC(=N)N)C(=O)NCC(=O)N[C@H](CC(C)C)C(=O)N[C@H](Cc1ccccc1)C(=O)N[C@H](CCCCN)C(=O)N[C@H](CO)C(=O)N[C@H](Cc1ccccc1)C(=O)N[C@H](Cc1c[nH]c2ccccc12)C(=O)N[C@H](CCC(N)=O)C(=O)N[C@@H](C(=O)N[C@H](Cc1ccccc1)C(N)=O)C(C)C | 6 (≈ 9.84 µg/mL) | 6 (≈ 9.84 µg/mL) | 12 (≈ 19.7 µg/mL) | 12 (≈ 19.7 µg/mL) | 12 (≈ 19.7 µg/mL) | 6 (≈ 9.84 µg/mL) | > 48 | > 48 | 24 (≈ 39.4 µg/mL) | 1.5 (≈ 2.46 µg/mL) | 12 (≈ 19.7 µg/mL) | 3 (≈ 4.92 µg/mL) | 6 (≈ 9.84 µg/mL) | 6 (≈ 9.84 µg/mL) | 6 (≈ 9.84 µg/mL) | 12 (≈ 19.7 µg/mL) | 1.5 (≈ 2.46 µg/mL) | > 48 |  |  | 
4 | CC[C@@H](C)[C@@H](NC(=O)[C@@H](CCCNC(=N)N)NC(=O)CNC(=O)[C@@H](CC(C)C)NC(=O)[C@@H](Cc1ccccc1)NC(=O)[C@@H](CCCCN)NC(=O)[C@@H](CO)NC(=O)[C@@H](Cc1ccccc1)NC(=O)[C@@H](Cc1c[nH]c2ccccc12)NC(=O)[C@@H](CCC(N)=O)NC(=O)[C@H](NC(=O)[C@H](N)Cc1ccccc1)C(C)C)C(=O)N[C@H](CC(C)C)C(N)=O [listing 2 of 2 here] |  |  |  |  |  |  |  |  |  |  |  |  |  |  |  |  |  |  | 90 | 88 | hemolysis at 40 min, 6 µM [12]: 46%; hemolysis at 40 min, 3 µM [13]: 13%; hemolysis at 40 min, 1.5 µM [14]: 5%
5 | CC[C@H](C)[C@H](NC(=O)[C@H](CCCNC(=N)N)NC(=O)CNC(=O)[C@H](CC(C)C)NC(=O)[C@H](Cc1ccccc1)NC(=O)[C@H](CCCCN)NC(=O)[C@H](CO)NC(=O)[C@H](Cc1ccccc1)NC(=O)[C@H](Cc1c[nH]c2ccccc12)NC(=O)[C@@H]1CCCN1C(=O)[C@H](CC(C)C)NC(=O)[C@@H](N)Cc1ccccc1)C(=O)N[C@@H](CC(C)C)C(N)=O (H-FLPWFSKFLGRIL-NH2) | 12 (≈ 19.5 µg/mL) | 12 (≈ 19.5 µg/mL) | 12 (≈ 19.5 µg/mL) | 12 (≈ 19.5 µg/mL) | 24 (≈ 39 µg/mL) | 12 (≈ 19.5 µg/mL) | > 48 |  | 6 (≈ 9.74 µg/mL) | 3 (≈ 4.87 µg/mL) | 3 (≈ 4.87 µg/mL) | 3 (≈ 4.87 µg/mL) | 3 (≈ 4.87 µg/mL) | 3 (≈ 4.87 µg/mL) | 6 (≈ 9.74 µg/mL) | 12 (≈ 19.5 µg/mL) | 6 (≈ 9.74 µg/mL) | 12 (≈ 19.5 µg/mL) | 93 | 64 | hemolysis at 40 min, 6 µM [12]: 19%; hemolysis at 40 min, 3 µM [13]: 9%; hemolysis at 40 min, 1.5 µM [14]: 4%
